Tests used:
[1] = tested on: SiHa; test: Cytotoxicity against human SiHa cells under hypoxic conditions after 4 hrs; format: functional, cell-based
[2] = tested on: HT-29; test: Diffusion coefficient, D in HT29 multicellular layers; format: ADME, cell-based; details: human
Procedure, shortened: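 HT29 multicellular layers were grown 3 days on collagen-coated Teflon membranes, equilibrated 60 min under 95% O2/5% CO2 at 37 °C, then placed in a diffusion chamber. Donor and receiver were sampled up to 5 h and assayed by HPLC. D came from fitting both profiles to a Fickian model with membrane and MCL in series, corrected by support-only Ds.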

[3] = Solubility in culture medium in presence of 5% fetal calf serum; format: physicochemical; details: culture medium with 5% fetal calf serum
[4] = tested on: HT-29; test: Ratio of IC50 for HT29 cells under oxic conditions to hypoxic conditions after 4 hrs; format: functional, Homo sapiens
[5] = tested on: SiHa; test: Ratio of IC50 for SiHa cells under oxic conditions to hypoxic conditions after 4 hrs; format: functional, Homo sapiens
[6] = tested on: HT-29; test: Cytotoxicity against human HT29 cells under hypoxic conditions after 4 hrs; format: functional, cell-based; details: HT-29, 4 h
[7] = tested on: HT-29; test: Effect on human HT29 cells under hypoxic conditions assessed as drug level causing 10% clonogenic survival; format: functional
Procedure, shortened: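 HT29 suspensions (1 or 2 × 10^6 cells/mL) in serum-free medium were stirred under 5% CO2/95% N2 for 90 min. Drug was added from deoxygenated DMSO stock at a level giving about 10% survival at 1 h, and samples were taken up to 3 h. Clonogenic survival (14 days, methylene blue) was fitted with the HPLC concentration–time data, and the 10% survival exposure was interpolated.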

[8] = tested on: Mus musculus; test: Toxicity in ip dosed CD1 mouse; format: organism-based; details: in vivo
Procedure, shortened: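 MTD in CD-1 homozygous nude mice after single i.p. doses (HCl salts in saline, 5% DMSO/saline or lactate buffer pH 4.0), escalated in 1.33-fold increments. MTD taken as the highest dose causing no death, no body weight loss >15% and no other severe morbidity in any of 6 mice.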

[9] = AUC in CD1 mouse at 316 umol/kg, ip; format: ADME, organism-based; details: plasma
Procedure, shortened: (§1)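 Single i.p. dose to CD-1 homozygous nude mice, drug as HCl salt in 0.9% saline, 5% DMSO/saline or lactate buffer (pH 4.0). Plasma total drug measured by HPLC at 75 or 100% of MTD (MTD from 1.33-fold dose steps, 6 mice). Noncompartmental analysis gave AUC, Cmax and t1/2.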

[10] = Cmax in CD1 mouse at 316 umol/kg, ip; format: ADME, organism-based; set-up: dose 316 umol/kg, route intraperitoneal; details: in vivo; procedure, shortened: as §1
[11] = Half life in CD1 mouse at 316 umol/kg, ip; format: ADME, organism-based; details: in vivo; procedure, shortened: as §1
[12] = Cmax in CD1 mouse at 750 umol/kg, ip; format: ADME, organism-based; set-up: dose 750 umol/kg, route intraperitoneal; details: in vivo; procedure, shortened: as §1
[13] = Half life in CD1 mouse at 750 umol/kg, ip; format: ADME, organism-based; details: in vivo; procedure, shortened: as §1
[14] = AUC in CD1 mouse at 750 umol/kg, ip; format: ADME, organism-based; details: plasma; procedure, shortened: as §1

SMILES	solubility [3]	IC50 [1]	D [2]	Ratio IC50 [4]	Ratio IC50 [5]	IC50 [6]	Activity [7]	MTD [8]	AUC [9]	Cmax [10]	half-life [11]	Cmax [12]	half-life [13]	AUC [14]
[O-][n+]1nc(NCCN2CCCCC2)[n+]([O-])c2cc(Cl)ccc21	3.2 mM	0.2 µM	1.1e-06 cm²/s	19	18	0.4 µM								
CC(C)(C)c1ccc2c(c1)[n+]([O-])c(NCCN1CCOCC1)n[n+]2[O-]	1.8 mM	10.9 µM		13	55	61.2 µM								
COc1ccc2c(c1)[n+]([O-])c(NCCN1C(C)CCCC1C)n[n+]2[O-] (stereo not given)	29 mM	1 µM		34	121	3.9 µM	26.1 µM·h							
CCCN(CCC)CCNc1n[n+]([O-])c2ccc(C)cc2[n+]1[O-]	38 mM	0.6 µM	1.48e-06 cm²/s	108	149	2.7 µM	38.6 µM·h	421 µmol/kg	2.6 µM·h	3.8 µM	17.3 min			
Cc1ccc2c(c1)[n+]([O-])c(NCCN1CCOCC1)n[n+]2[O-]	> 46 mM	8.3 µM	4.52e-07 cm²/s	55	86	21.8 µM	134 µM·h	1000 µmol/kg				132 µM	15.4 min	86.8 µM·h
[O-][n+]1nc(NCCN2CCCC2)[n+]([O-])c2ccccc21	61 mM	0.2 µM		70	132	0.6 µM	3.6 µM·h							
COc1ccc2c(c1)[n+]([O-])c(NCCCN1CCOCC1)n[n+]2[O-]	> 44 mM	10.2 µM		>8	447	22 µM	149.7 µM·h							
[O-][n+]1nc(NCCN2CCCCC2)[n+]([O-])c2ccccc21	> 49 mM	1.1 µM	7.23e-07 cm²/s	24	55	1.8 µM	2.8 µM·h							
COc1ccc2c(c1)[n+]([O-])c(NCCCN1CCC(C#N)C1)n[n+]2[O-] (stereo not given)	47 mM	31.9 µM		41	36	40.6 µM	211.4 µM·h							

Further lines, with some results ahead:

solubility [3]	SMILES	IC50 [1]	D [2]	Ratio IC50 [4]	Ratio IC50 [5]	IC50 [6]	Activity [7]	MTD [8]	AUC [9]	Cmax [10]	half-life [11]	Cmax [12]	half-life [13]	AUC [14]
39 mM	CCCN(CCC)CCNc1n[n+]([O-])c2ccc(C(C)C)cc2[n+]1[O-]	0.9 µM		35	65	4.4 µM	41.6 µM·h							
50 mM	CN(C)CCNc1n[n+]([O-])c2ccccc2[n+]1[O-]	0.2 µM		80	157	0.7 µM	3.2 µM·h							
45 mM	CCN(CC)CCNc1n[n+]([O-])c2ccc(C(C)C)cc2[n+]1[O-]	0.8 µM		122	113	2 µM	18.6 µM·h							
> 49 mM	CCN(CC)CCNc1n[n+]([O-])c2ccc(C)cc2[n+]1[O-]	0.3 µM		51	35	1 µM	8.3 µM·h							
39 mM	CCc1ccc2c(c1)[n+]([O-])c(NCCN1CCCCC1)n[n+]2[O-]	1 µM		65	50	1.5 µM	11.9 µM·h							
> 48 mM	CCN(CC)CCNc1n[n+]([O-])c2ccc(C(C)(C)C)cc2[n+]1[O-]	0.9 µM		37	90	4.3 µM	33.1 µM·h							
